# Laboratory results taken from PubChem BioAssay AID624268 (The Scripps Research Institute Molecular Screening Center, 2012).
# Hit rate of the full screen: of about 360,000 compounds, about 1,500 (0.42%) were called active. The sample as a whole holds a higher share of actives than the screen did. A number with no mark means an inactive call.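 Rule for the calls: active = inhibition above a per-plate cutoff of the control wells' mean inhibition plus 3 SD (cut at about 5.5% in these data); inactive = the rest.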
# Tested on: methionyl-tRNA synthetase (Trypanosoma brucei brucei)
# Test: T. brucei MetRS inhibitors, primary screen, biochemical, luminescence (AID 624268);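 note: 0% = DMSO wells median and 100% = median of wells with control inhibitor compound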
# Settings: purified T. brucei MetRS, ATP depletion, Kinase-Glo luminescence; at 11.9 µM; active compounds read high
# In short: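 Material: parasite MetRS enzyme / Replication: singlicate, one well per compound / Signal: luminescence of leftover ATP / Schedule: 2 h aminoacylation at 25 °C after 15 min preincubation / Medium: HEPES-MgCl2-KCl buffer plus DTT, spermine, BSA, pyrophosphatase / Doses: 11.9 µM single point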
row,SMILES,inhibition
1,CCCc1nnc(NC(=O)CCC(=O)NC2CC2)s1,0.11%
2,Clc1ccc(-c2cc(-c3ccccn3)on2)c(Cl)c1,0.55%
3,CN(C(=O)CSc1nnc(-c2ccc(C(C)(C)C)cc2)n1C)C1CCS(=O)(=O)C1 (stereo unspecified),-0.23%
4,COc1ccc(CCNC(=O)COC(=O)C2CCCCC2)cc1,0.41%
5,Cc1c(O)c(C)c2c(c1O)C(=O)C[C@@H](c1ccccc1)O2,1.18%
6,O=S(=O)(c1ccccc1)N1CCC(c2ccccc2)CC1,0.06%
7,C[C@@H]1CN([C@H](C)CO)C(=O)CCCn2cc(nn2)CO[C@H]1CN(C)S(C)(=O)=O,-1.67%
8,O=C(Cn1c(NCCO)nc2ccccc21)c1ccc(Cl)cc1Cl,8.55% (active)
9,C[C@H]1CN([C@@H](C)CO)C(=O)c2cc(-c3ccccc3F)cnc2O[C@H]1CN(C)C(=O)C1CCOCC1,-1.85%
10,O=C(CCC1CCCCC1)Nc1cc(C(F)(F)F)ccc1N1CCOCC1,0.04%
11,Cn1c(CCCOc2ccc(Cl)cc2Cl)n[nH]c1=S,7.11% (active)
12,OCC1(CCc2ccccc2)CCN(Cc2ccc3nsnc3c2)CC1,0.28%
13,COCc1nnc(NC(=O)CS(=O)(=O)Cc2ccccc2)s1,0.23%
14,CCN1CCCC1CNc1ncnc2c1[nH]c1ccc(F)cc12 (stereo unspecified),30.4% (active)
15,COc1ccc(NC2CCCN(C(=O)c3ccncc3)C2)cc1 (stereo unspecified),-0.58%
16,O=C(Nc1ccccc1)Nc1nnc(COc2ccccc2F)s1,17.3% (active)
17,COc1ccccc1CCC(=O)OCC(=O)N1CCN(S(=O)(=O)c2ccc(C)cc2C)CC1,-0.39%
18,CC(C)Oc1ccc(Cc2n[nH]c(=S)n2Cc2ccccc2)cc1Cl,-0.26%
19,Cc1ccnc(NC(=O)Cn2ccc([N+](=O)[O-])n2)c1,1.25%
20,CCOC(=O)C1=C(c2ccccc2)NC(=O)NC1c1cc(OCC)c(O)c([N+](=O)[O-])c1 (stereo unspecified),-0.17%
21,Cc1ccc(NC(=O)C(C)c2cccc(C(=O)c3ccccc3)c2)cc1 (stereo unspecified),67.8% (active)
22,C=CCC(Nc1ccccc1)c1cccc(OC)c1OC (stereo unspecified),0.2%
23,COC(=O)[C@H](CCSC)NC(=O)Nc1ccc(OC)cc1,-0.05%
24,O=C(Oc1cccc(N2C(=O)C3C4c5ccccc5C(c5ccccc54)C3C2=O)c1)c1ccco1 (stereo unspecified),0.29%
25,Cc1cc(C)cc(NC(=O)NCc2ccccn2)c1,-0.48%
26,COc1cccc(C(CC(=O)NCCN2CCOCC2)NS(=O)(=O)c2ccc(C)cc2)c1OC (stereo unspecified),-0.3%
